Reference: the M2OR odorant receptor database

Tests used:
Conditions in all cases: stereoisomer not certain
[1] = test system: T1, OR3A3 T48I L132F
T1 sequence (whole entry): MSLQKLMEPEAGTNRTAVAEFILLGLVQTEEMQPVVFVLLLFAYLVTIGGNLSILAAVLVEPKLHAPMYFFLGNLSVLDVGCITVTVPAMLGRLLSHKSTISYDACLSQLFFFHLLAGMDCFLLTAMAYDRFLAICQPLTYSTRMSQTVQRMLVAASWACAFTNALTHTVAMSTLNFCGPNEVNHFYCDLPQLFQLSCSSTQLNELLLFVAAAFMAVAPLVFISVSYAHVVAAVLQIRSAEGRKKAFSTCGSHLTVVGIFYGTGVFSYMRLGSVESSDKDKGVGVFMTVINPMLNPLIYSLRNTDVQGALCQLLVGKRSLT
How it was run: (§1)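 Transient luciferase assays in mammalian cell lines were common, though methods varied by source. The values come from published papers and their supplementary material, with extra details from the original authors when needed. Responsive refers to a measured signal the original authors judged statistically different from baseline, and non-responsive (inactive) to the remainder.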

[2] = biological target: OR4A15 (Homo sapiens) (UniProt Q8NGL6)
How it was run: as §1

[3] = biological target: T2, OR4A16 (Homo sapiens) (UniProt Q8NH70)
T2 sequence (whole entry): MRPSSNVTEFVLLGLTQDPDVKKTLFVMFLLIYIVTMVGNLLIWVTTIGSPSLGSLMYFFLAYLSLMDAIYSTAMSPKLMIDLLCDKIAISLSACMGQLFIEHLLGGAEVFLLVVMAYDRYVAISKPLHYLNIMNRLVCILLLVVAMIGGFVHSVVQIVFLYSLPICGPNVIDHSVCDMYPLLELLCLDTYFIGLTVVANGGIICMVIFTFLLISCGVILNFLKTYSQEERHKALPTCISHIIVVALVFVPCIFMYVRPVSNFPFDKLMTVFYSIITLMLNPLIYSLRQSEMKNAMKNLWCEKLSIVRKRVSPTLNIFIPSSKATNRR
How it was run: as §1

[4] = biological target: T3, OR4A47 (Homo sapiens) (UniProt Q6IF82)
T3 sequence (whole entry): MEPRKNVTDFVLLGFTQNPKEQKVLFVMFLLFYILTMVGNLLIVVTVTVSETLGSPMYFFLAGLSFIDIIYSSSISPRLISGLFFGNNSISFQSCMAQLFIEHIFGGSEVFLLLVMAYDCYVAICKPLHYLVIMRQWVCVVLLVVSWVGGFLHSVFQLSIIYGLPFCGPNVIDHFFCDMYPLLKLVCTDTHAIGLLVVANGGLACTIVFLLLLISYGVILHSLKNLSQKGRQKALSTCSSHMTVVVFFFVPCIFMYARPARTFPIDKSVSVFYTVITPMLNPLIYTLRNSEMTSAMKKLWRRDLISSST
How it was run: as §1

[5] = biological target: T4, OR4A5 (Homo sapiens) (UniProt Q8NH83)
T4 sequence (whole entry): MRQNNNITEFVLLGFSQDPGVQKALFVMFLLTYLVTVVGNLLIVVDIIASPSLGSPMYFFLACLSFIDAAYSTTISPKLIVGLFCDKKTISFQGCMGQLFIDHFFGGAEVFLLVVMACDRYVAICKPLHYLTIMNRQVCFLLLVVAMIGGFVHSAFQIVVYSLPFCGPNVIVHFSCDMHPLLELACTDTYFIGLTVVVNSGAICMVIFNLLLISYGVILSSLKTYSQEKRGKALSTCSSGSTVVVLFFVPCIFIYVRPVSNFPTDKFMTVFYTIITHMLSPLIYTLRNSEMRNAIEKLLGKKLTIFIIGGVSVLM
How it was run: as §1

[6] = biological target: T5, OR4B1 (Homo sapiens) (UniProt Q8NGF8)
T5 sequence (whole entry): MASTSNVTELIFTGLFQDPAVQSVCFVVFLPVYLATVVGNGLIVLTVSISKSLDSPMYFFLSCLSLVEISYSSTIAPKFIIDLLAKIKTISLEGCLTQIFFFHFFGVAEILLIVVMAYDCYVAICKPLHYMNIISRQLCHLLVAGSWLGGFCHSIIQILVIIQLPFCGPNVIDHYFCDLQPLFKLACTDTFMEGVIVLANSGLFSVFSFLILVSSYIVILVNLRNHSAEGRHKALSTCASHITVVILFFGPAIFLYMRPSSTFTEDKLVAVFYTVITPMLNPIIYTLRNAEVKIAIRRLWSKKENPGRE
How it was run: as §1

[7] = biological target: T6, OR4C11 (Homo sapiens) (UniProt Q6IEV9)
T6 sequence (whole entry): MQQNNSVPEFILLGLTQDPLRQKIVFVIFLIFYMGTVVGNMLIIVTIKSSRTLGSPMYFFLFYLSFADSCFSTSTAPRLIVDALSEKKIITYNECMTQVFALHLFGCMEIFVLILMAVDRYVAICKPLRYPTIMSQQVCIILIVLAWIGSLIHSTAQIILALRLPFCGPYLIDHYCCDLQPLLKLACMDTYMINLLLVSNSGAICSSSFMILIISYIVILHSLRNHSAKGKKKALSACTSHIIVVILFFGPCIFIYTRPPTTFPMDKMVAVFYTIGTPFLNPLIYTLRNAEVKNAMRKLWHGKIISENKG
How it was run: as §1

[8] = biological target: OR4C12 (Homo sapiens) (UniProt Q96R67)
How it was run: as §1

[9] = biological target: OR4C13 (Homo sapiens) (UniProt Q8NGP0)
How it was run: as §1

[10] = biological target: T7, OR4C16 (Homo sapiens) (UniProt Q8NGL9)
T7 sequence (whole entry): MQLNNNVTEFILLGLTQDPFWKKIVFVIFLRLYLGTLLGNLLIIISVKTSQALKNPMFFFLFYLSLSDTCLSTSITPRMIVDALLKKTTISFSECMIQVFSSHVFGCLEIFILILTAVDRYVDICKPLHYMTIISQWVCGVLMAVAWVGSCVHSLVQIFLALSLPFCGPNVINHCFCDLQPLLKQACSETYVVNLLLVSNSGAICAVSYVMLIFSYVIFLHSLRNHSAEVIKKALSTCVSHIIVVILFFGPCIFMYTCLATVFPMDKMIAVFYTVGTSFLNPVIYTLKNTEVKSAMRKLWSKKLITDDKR
How it was run: as §1

[11] = test system: OR4C3
How it was run: as §1

[12] = biological target: OR4C45 (Homo sapiens) (UniProt A6NMZ5)
How it was run: as §1
Target sequence in this assay (A6NMZ5 whole entry): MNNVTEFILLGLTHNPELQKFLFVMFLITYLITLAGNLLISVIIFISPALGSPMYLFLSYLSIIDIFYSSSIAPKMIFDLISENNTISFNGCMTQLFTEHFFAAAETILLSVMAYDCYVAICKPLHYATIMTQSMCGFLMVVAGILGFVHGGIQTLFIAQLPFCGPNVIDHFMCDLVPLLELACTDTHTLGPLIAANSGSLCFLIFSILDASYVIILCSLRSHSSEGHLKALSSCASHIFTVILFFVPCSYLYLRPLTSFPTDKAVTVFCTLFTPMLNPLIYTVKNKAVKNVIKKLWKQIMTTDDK

[13] = biological target: OR4C46 (Homo sapiens) (UniProt A6NHA9)
How it was run: as §1

[14] = biological target: OR4C5 (Homo sapiens) (UniProt Q8NGB2)
How it was run: as §1

[15] = biological target: OR4C6 (Homo sapiens) (UniProt Q8NH72)
How it was run: as §1

[16] = biological target: T8, OR3A4P (Homo sapiens) (UniProt P47883)
T8 sequence (whole entry): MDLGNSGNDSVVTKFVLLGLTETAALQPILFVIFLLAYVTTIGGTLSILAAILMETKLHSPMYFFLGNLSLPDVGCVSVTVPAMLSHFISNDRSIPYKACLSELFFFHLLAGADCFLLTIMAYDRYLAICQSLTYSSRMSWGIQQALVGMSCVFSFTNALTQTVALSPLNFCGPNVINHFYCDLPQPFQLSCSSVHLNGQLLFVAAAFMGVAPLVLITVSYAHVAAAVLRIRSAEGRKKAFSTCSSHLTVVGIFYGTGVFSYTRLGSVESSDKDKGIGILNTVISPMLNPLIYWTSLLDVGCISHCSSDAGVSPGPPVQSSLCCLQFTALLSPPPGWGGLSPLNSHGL
How it was run: as §1

[17] = biological target: OR4C15 (Homo sapiens) (UniProt Q8NGM1)
How it was run: as §1

[18] = biological target: OR4C3 (Homo sapiens) (UniProt Q8NH37)
How it was run: as §1

[19] = biological target: T9, OR4C45 (Homo sapiens) (UniProt A6NMZ5); remark: listed apart in the source
T9 sequence (whole entry): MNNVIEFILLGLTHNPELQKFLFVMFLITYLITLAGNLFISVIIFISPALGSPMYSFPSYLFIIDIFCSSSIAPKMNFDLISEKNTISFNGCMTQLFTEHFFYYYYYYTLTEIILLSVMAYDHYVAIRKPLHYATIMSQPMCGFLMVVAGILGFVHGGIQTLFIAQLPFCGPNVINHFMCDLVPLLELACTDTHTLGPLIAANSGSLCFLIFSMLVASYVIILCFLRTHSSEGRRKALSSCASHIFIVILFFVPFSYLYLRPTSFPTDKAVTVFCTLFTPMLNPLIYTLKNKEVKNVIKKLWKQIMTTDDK
How it was run: as §1

[20] = biological target: OR4A8 (Homo sapiens) (UniProt P0C604)
How it was run: as §1

Measured: odorant receptor agonist call

OR4C5 (Homo sapiens), sequence (Q8NGB2 whole entry): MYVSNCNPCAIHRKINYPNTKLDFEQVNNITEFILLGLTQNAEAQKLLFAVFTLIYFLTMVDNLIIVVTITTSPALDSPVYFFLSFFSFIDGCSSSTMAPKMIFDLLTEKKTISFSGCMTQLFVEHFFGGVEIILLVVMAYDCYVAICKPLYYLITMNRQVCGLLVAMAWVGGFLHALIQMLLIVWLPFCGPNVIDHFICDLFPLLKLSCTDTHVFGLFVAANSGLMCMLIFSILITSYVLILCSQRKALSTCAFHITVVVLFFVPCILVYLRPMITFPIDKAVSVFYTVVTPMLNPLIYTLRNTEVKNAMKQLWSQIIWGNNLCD
OR4C6 (Homo sapiens), sequence (Q8NH72 whole entry): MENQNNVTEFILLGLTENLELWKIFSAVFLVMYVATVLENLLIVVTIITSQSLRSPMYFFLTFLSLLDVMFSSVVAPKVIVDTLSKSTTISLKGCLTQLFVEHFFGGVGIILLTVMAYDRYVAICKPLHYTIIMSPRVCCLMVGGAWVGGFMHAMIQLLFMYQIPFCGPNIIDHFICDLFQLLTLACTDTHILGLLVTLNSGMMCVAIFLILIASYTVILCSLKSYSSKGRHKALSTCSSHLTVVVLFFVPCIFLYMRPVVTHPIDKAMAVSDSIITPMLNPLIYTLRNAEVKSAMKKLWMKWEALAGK
OR4A15 (Homo sapiens), sequence (Q8NGL6 whole entry): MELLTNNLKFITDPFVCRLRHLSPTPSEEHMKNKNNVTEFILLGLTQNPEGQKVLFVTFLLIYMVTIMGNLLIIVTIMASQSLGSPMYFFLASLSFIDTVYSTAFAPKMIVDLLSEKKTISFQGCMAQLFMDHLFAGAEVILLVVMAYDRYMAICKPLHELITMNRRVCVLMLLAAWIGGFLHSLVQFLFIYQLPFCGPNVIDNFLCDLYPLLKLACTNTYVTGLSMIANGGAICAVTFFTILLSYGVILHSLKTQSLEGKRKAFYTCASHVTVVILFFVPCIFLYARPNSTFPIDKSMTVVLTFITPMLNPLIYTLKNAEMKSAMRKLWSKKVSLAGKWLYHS
OR4C13 (Homo sapiens), sequence (Q8NGP0 whole entry): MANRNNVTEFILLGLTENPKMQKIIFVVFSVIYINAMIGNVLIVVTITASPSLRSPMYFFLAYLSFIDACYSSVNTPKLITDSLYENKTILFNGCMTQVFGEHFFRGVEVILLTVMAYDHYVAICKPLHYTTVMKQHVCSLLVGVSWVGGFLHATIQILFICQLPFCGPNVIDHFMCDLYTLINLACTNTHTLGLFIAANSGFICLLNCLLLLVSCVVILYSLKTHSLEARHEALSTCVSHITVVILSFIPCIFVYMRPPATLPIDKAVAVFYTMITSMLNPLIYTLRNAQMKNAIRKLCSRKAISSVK
OR4C3, sequence (as listed by the source): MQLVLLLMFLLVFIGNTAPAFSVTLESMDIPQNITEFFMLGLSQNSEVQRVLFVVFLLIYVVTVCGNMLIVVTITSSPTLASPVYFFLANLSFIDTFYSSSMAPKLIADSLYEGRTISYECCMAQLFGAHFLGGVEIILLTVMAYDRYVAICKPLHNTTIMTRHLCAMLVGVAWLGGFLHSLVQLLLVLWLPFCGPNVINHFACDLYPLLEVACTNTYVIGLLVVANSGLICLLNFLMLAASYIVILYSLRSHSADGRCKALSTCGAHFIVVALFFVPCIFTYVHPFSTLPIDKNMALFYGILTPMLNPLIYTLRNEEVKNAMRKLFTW
OR4C46 (Homo sapiens), sequence (A6NHA9 whole entry): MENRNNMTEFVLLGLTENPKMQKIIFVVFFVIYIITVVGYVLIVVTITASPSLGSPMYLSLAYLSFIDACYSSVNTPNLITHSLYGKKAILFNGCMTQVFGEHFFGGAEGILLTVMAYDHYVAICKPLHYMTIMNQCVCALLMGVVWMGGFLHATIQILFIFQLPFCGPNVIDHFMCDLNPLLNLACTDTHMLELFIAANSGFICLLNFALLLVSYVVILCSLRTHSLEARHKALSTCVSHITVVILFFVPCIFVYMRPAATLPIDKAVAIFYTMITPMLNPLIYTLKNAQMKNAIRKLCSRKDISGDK
OR4C15 (Homo sapiens), sequence (Q8NGM1 whole entry): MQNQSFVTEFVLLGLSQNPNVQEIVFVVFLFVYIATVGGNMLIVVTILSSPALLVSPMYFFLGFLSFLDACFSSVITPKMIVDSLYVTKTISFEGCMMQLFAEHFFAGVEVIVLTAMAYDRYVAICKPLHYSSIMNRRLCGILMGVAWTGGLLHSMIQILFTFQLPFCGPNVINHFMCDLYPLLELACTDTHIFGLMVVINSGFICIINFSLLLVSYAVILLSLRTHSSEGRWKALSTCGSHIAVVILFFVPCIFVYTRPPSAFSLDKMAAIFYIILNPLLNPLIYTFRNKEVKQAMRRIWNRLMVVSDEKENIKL
OR4C3 (Homo sapiens), sequence (Q8NH37 whole entry): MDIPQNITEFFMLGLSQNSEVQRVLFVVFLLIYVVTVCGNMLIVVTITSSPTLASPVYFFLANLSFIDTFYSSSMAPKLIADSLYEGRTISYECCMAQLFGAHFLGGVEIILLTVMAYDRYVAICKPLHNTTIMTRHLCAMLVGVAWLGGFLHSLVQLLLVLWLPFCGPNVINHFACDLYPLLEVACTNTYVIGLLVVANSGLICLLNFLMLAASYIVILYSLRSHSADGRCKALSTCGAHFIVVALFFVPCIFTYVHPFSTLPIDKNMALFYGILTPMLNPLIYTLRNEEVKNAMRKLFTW
OR4C12 (Homo sapiens), sequence (Q96R67 whole entry): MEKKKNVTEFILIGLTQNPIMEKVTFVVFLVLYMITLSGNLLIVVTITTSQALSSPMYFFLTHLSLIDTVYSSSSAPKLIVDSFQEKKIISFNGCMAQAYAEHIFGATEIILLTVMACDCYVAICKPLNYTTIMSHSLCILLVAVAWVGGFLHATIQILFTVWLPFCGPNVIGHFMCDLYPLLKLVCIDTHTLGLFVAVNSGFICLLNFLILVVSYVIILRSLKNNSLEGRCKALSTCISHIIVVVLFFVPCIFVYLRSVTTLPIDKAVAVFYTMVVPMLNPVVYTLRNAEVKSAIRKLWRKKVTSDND
OR4A8 (Homo sapiens), sequence (P0C604 whole entry): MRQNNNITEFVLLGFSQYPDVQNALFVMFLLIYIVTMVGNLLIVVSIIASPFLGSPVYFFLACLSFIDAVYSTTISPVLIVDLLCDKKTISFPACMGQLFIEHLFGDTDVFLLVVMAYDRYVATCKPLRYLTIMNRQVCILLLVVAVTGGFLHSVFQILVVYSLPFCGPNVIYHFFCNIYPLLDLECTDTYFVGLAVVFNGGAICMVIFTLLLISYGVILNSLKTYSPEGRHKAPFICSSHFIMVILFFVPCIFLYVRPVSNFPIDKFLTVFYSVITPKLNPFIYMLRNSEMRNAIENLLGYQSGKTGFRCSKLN

CC1=C(O)C(=O)OC1C (centres undefined)
inactive: [1] | [2] | [3] | [4] | [5] | [6] | [7] | [8] | [9] | [10] | [11] | [12] | [13] | [14] | [15]

CCC1OC(=O)C(O)=C1C (centres undefined)
inactive: [1] | [2] | [3] | [4] | [5] | [6] | [7] | [8] | [9] | [10] | [11] | [12] | [13] | [14] | [15]

CCC(S)C(C)CO (centres undefined)
inactive: [16] | [2] | [3] | [4] | [5] | [6] | [7] | [8] | [9] | [17] | [10] | [18] | [19] | [13] | [14] | [15]

CCCCCC(=O)C(C)C(C)=O (centres undefined)
inactive: [16] | [2] | [3] | [4] | [5] | [6] | [7] | [8] | [9] | [17] | [10] | [18] | [19] | [13] | [14] | [15]

CC1=NC(C)C(C)S1 (centres undefined)
inactive: [1] | [2] | [3] | [4] | [5] | [6] | [7] | [8] | [9] | [10] | [11] | [12] | [13] | [14] | [15]

CC1CCCCCCCCCCCCC(=O)C1 (centres undefined)
inactive: [2] | [3] | [4] | [5] | [20] | [6] | [7] | [8] | [9] | [17] | [10] | [18] | [19] | [13] | [14] | [15]

CC(CO)CS (centres undefined)
inactive: [16] | [2] | [3] | [4] | [5] | [6] | [7] | [8] | [9] | [17] | [10] | [18] | [19] | [13] | [14] | [15]
